The list is not random: actives were taken first. Their share in the collection is about 4.2%.
KCC2 mod = modulators of human KCC2 chloride dependent transport. AID 1456. Q9H2X9. KCC2 cells, thallium flux FluoZin-2 fluorescence. B-score of Tl+ flux slope (higher = more flux/activation; lower = inhibition) at 10 µM. 190,000 compounds, 2.2% hits;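 active = thallium flux slope and its plate-corrected score both differing from the plate sample mean at a set confidence after two filtering rounds, in either direction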;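 also: slope of fluorescence scaled to starting intensity during 10 to 20 s after thallium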
Autophagy HCS = alters autophagy in cells | MEF GFP-LC3 puncta imaging; test concentration mostly 10 µM | calls only at 10 µM (by protocol) | 190,000 compounds, 0.98% hits | AID 463193;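 active = percentage of spot-positive cells more than 3 SD above its plate mean, without a fluorescence outlier flag or 80% toxicity; inconclusive = no clear call, values can overlap the other calls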;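 also: spot-positive cell cutoff set from DMSO-treated cells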
SKKanGAS inh = inhibitors of SKKanGAS S. pyogenes growth in kanamycin (SK-promoter or general growth effect); BacTiter-Glo, 6 h; inhibition, % at 7.5 µM; 300,000 compounds, 1.3% hits; AID 1662;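 active = mean replicate score, as percent of positive control median, at least 50; inconclusive = mean below 50 but one replicate at or above 50; inactive = mean and every replicate below 50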;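 also: strain carries kanamycin resistance gene driven by streptokinase promoter and grows in 40 µg/ml kanamycin; loss of luminescence reflects streptokinase promoter inhibition or plain growth inhibition; 0% = median of DMSO wells and 100% = positive control at its reference dose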
Insulin prom up = MIN6 insulin promoter up-regulation | MIN6 insulin promoter-GFP reporter, high-content imaging; stronger effect = higher value | z-score at 5 µM | 190,000 compounds, 0.3% hits;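 active = z-score above 3 at 5 µM with at least 500 cells counted in the well; inconclusive = wells under 500 cells, flagged as cytotoxic or low count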
Rad51 HR inh = blocks human Rad51 in homologous recombination | Q06609 | hRad51 DNA strand exchange, fluorescence dequenching | inhibition, % at 10 µM | 200,000 compounds, 0.085% hits | AID 1385;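 active = inhibition above 40% at the single screening dose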;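 also: 0% = DMSO control wells and 100% = blanks with heterologous ssDNA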
Target sequence (Q06609 whole entry, looked up): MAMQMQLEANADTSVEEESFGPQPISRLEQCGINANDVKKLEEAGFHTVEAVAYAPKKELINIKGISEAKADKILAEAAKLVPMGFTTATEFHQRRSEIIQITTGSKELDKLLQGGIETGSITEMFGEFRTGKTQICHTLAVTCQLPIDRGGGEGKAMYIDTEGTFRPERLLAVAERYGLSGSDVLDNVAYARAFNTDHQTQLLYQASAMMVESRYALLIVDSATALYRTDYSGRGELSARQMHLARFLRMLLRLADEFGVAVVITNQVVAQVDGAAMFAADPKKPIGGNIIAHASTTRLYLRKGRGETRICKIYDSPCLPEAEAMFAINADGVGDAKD
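System: human Rad51 nucleoprotein filaments preassembled on unlabelled ssDNA. Reagent: labelled 47-mer dsDNA for strand exchange. Schedule: 30-min compound preincubation and 15-min exchange, both room temperature. Measured by: FRET fluorescence dequenching, excitation 485 nm, emission 520 nm. Read-out: Fluorescence-based percent inhibition, control- and blank-normalised. Benchmarks: plate controls and plate blanks.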
WT yeast gro inh = growth inhibition of WT yeast, mitochondrial fusion screen; AID 1362; 190,000 compounds, 2.1% hits; mitochondrial fusion phenotypic screen, WT strain; inhibition, % at 10 µM; in the data active = inhibition above about 58%; tested in S. cerevisiae
KCC2 sec1 = confirmation of human KCC2 transport modulators; shares compounds with KCC2 mod; HEK293-KCC2, thallium flux, FluoZin2 fluorescence; stronger effect = higher value; normalised thallium flux (F/F0 slope) at 10 µM; 3,700 compounds, 15% hits; AID 1713;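 active = thallium flux slope above the same plate's solvent-only control mean plus 3 SD; inconclusive = the two replicate wells disagree; inactive = no significant difference from solvent-only control wells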
KCC2 bumet counter = bumetanide-insensitive thallium flux in KCC2 cells with ouabain, counter-screen. shares compounds with KCC2 mod. HEK293-KCC2 + bumetanide/ouabain, thallium flux FluoZin2; stronger effect = higher value. normalized thallium flux at 10 µM. 3,700 compounds, 49% hits. AID 1714;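 active = thallium entry rate above the same plate's blocked-transporter control wells by more than 3 SD; inconclusive = the two repeat wells disagree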;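 also: raw slope of fluorescence over initial fluorescence between 10 and 20 s after thallium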
KCC2 secondary2 = KCC2 (human) modulation, second secondary assay; shares compounds with KCC2 mod; HEK293-KCC2, thallium flux FluoZin2 fluorescence; actives lie on both sides; F/F0 rise rate, 10–20 s post-thallium; normalized thallium flux at 10 µM; 3,700 compounds, 23% hits;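 active = thallium flux slope more than 3 SD above or below the plate's solvent-only control mean, mostly below; inconclusive = the two repeat wells disagreed; inactive = no significant shift from solvent-only controls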;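 also: raw slope with 0.1% DMSO as baseline and bumetanide as block control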
HEK293 Tl flux = acts in parental HEK cells, KCC2 counter-screen; shares compounds with KCC2 mod; HEK293 parental cells, thallium flux FluoZin2, ouabain; baseline-ratio fluorescence slope, 10–20 s after thallium; thallium flux rate (normalised fluorescence) at 10 µM; 3,700 compounds, 46% hits; AID 1716;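 active = thallium flux rate significantly above the same plate's solvent-only control wells, beyond their mean plus 3 SD; inconclusive = the two replicate wells gave conflicting results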
KCC2 ouabain = modulates human KCC2 on retest with ouabain. AID 1717. 3,700 compounds, 48% hits. raw Tl+ flux slope (below DMSO = inhibition, above = activation) at 10 µM. shares compounds with KCC2 mod. HEK293-KCC2, thallium flux FluoZin2 fluorescence; bidirectional: low = inhibitor, high = activator;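 active = thallium flux slope beyond 3 SD from same-plate DMSO control mean in most replicates, usually higher, sometimes lower; inconclusive = repeat tests gave conflicting results; inactive = no significant difference from controls in most replicates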;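 also: slope of initial-normalized fluorescence between seconds 10 and 20 after thallium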
HEK293 Tl flux2 = counter-screen for KCC2 modulators: effect in parental HEK293 cells | shares compounds with KCC2 mod | thallium flux FluoZin-2 fluorescence slope | thallium flux slope at 10 µM | 3,700 compounds, 33% hits;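 active = thallium flux slope above the same plate's solvent-control mean plus 3 SD in both duplicate wells; inconclusive = duplicate wells that disagreed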;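 also: run without ouabain in cells lacking the KCC2 cotransporter; slope of fluorescence scaled to its starting value between 10 and 20 s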
* = called active by the depositor; i = inactive; ? = inconclusive; nt = not tested or not shown; + = active, no number.

SMILES	KCC2 mod	Autophagy HCS	SKKanGAS inh	Insulin prom up	Rad51 HR inh	WT yeast gro inh	KCC2 sec1	KCC2 bumet counter	KCC2 secondary2	HEK293 Tl flux	KCC2 ouabain	HEK293 Tl flux2
CCOC(=O)c1c(C)nc(C)c(C(=O)OCC)c1-c1ccccc1	-0.995	i	3.6	nt	3.7	-8.7	0.00983	0.00527	0.0316	0.00614	0.0205	0.00973
CC(=O)NCCC(=O)N1CCCC(CNC(=O)c2ccc(-c3ccccc3)cc2)C1 (centres undefined)	-4.5*	i	-9.5	nt	-5.8	1.8	0.00775	0.00531	?	0.00596	0.0133*	0.00908
CCN(CC(=O)NC(C)(C)C)C(=O)COc1c(Cl)cc(Cl)c2ccc(C)nc12	88.2*	nt	86.8*	0.18	17.9	nt	0.02*	0.113*	0.0357	?	0.0898*	?
COc1ccccc1NC(=O)C1CCCN(c2nc(C)cc(C)n2)C1 (centres undefined)	-0.722	i	10.1	nt	8.0	4.8	nt	nt	nt	nt	nt	nt
CCn1c(NC(=O)c2cccs2)nc2ccccc21	26.9*	i	40.7	0.05	-3.5	16.8	0.00749	0.0295*	0.0358	0.0186*	?	0.0215*
COc1ccc(C(=O)Nc2ccccc2)cc1NC(=O)c1ccc([N+](=O)[O-])cc1	nt	nt	4.0	nt	nt	nt	nt	nt	nt	nt	nt	nt
O=C(c1cc(COc2ccc(F)cc2Cl)on1)N1CCCC(OCc2cccnc2)C1 (centres undefined)	nt	i	-9.6	-0.28	-20.2	19.6	0.00674	0.00516	0.0284	0.00707	0.0145*	?
Cc1ccc(C)c(Cn2c(C)nc3c(sc(=S)n3-c3ccccc3)c2=O)c1	0.773	i	4.9	nt	3.5	-0.9	nt	nt	nt	nt	nt	nt
CCc1ccc(NC(=S)NC(=O)c2c(-c3ccccc3Cl)noc2C)cc1	16.4*	nt	-3.6	-0.56	16.6	nt	0.00547	0.0271*	0.0403*	0.0277*	0.0318*	0.0171*
O=C(CSc1nnnn1Cc1ccccc1)c1ccccc1	-3.24*	i	-0.7	-0.33	1.9	31.8	0.00685	0.00561	0.0274	0.00689	?	0.00901
O=C(CN1C(=O)NC2(CCCc3ccccc32)C1=O)N1CCCCC1 (centres undefined)	nt	nt	-0.6	nt	nt	nt	nt	nt	nt	nt	nt	nt
Cc1ncn(-c2ccccc2)c1-c1ccccc1	nt	nt	0.3	nt	nt	nt	nt	nt	nt	nt	nt	nt
CC(NC(=O)c1cccc(S(=O)(=O)N2CCN(Cc3ccccc3)CC2)c1)c1ccc(Br)cc1 (centres undefined)	nt	nt	7.6	nt	nt	nt	nt	nt	nt	nt	nt	nt
Cc1nnc(-c2cccc(Br)c2)c2cn(-c3cccc(Br)c3)nc12	0.43	i	28.8	-0.84	-7.3	31.9	nt	nt	nt	nt	nt	nt
O=C(CSc1nnc(SCc2cccc3ccccc23)s1)c1ccc2c(c1)OCO2	nt	i	nt	-0.59	nt	22.3	?	0.0281*	0.0399*	0.0339*	0.0324*	0.0353*
CSc1ccccc1NC(=O)c1cc(C(C)C)on1	nt	i	13.1	nt	-5.2	-5.0	0.00809	0.00421	0.0282	0.00734	0.0174	0.00994
CS(=O)(=O)N(CC(=O)N1CCN(c2ccc(F)cc2)CC1)c1ccc(F)c(Cl)c1	-4.44*	i	-1.5	-0.99	0.1	5.8	?	0.00679	0.0277*	0.00752	0.0163*	0.011
O=C1OC(c2ccc(O)cc2)(c2ccc(O)cc2)c2ccccc21	10.8*	i	5.0	nt	-4.2	21.4	0.00569	0.00957*	0.0349	0.00773	0.0248*	0.0117
S=C(N/N=C/c1ccc(Cl)c(Cl)c1)Nc1ccccc1Cl	3.93*	i	1.0	-0.09	0.8	-2.3	0.0106	0.0302*	0.0348	0.0159*	0.032*	0.0124*
CCN(CC)CCN1C(=O)C(=O)/C(=C(/O)c2ccc(OC)cc2)C1c1ccco1 (centres undefined)	8.68*	i	-2.3	1.09	nt	-13.9	0.00608	0.00574*	0.0307	?	0.0202	?
COc1ccc(C2=NN(C(=O)c3cccs3)C(O)(C(F)(F)F)C2)cc1 (centres undefined)	4.86*	i	1.5	0.54	-59.7	14.4	?	0.00934*	0.0326	?	0.0217	0.0113
Cc1noc(C(F)(F)F)c1C(=O)NNC(=O)c1cccc(C(F)(F)F)c1	0.281	nt	-3.4	0.44	13.6	nt	nt	nt	nt	nt	nt	nt
Cn1c(CSc2nc3ccccc3s2)nc2ccccc21	-4.4*	i	18.6	0.05	6.6	6.9	0.00588	0.00494	0.0244*	0.00702	?	0.0105
CCOC(=O)Cc1csc(/N=C/c2c(O)n(-c3ccccc3C(F)(F)F)c(=O)c3ccccc23)n1	0.874	i	2.6	0.42	-13.9	2.3	nt	nt	nt	nt	nt	nt
CCCCn1c(-c2csc(CC)c2)n[nH]c1=S	14.2*	i	-7.6	0.68	2.8	67.2*	0.012*	0.0539*	0.0341	0.0221*	0.0443*	0.0124*
SMILES	KCC2 mod	Autophagy HCS	SKKanGAS inh	Insulin prom up	Rad51 HR inh	WT yeast gro inh	KCC2 sec1	KCC2 bumet counter	KCC2 secondary2	HEK293 Tl flux	KCC2 ouabain	HEK293 Tl flux2
CCc1ccc(S(=O)(=O)NC(=S)NC2CCCCC2)cc1	32.3*	i	5.6	-0.25	nt	24.6	0.0256*	0.0712*	?	0.0503*	0.0599*	0.0176*
COc1ccc(-c2nn(-c3ccccc3)cc2/C=C(\CC(=O)O)c2nc3ccccc3s2)cc1OC	-3.81*	i	27.3	-0.32	-10.0	15.9	0.007	0.006	0.0314	?	0.0143*	0.0105
COc1ccc(NC(=S)N(C(C)C)C2CCN(C(C)C)CC2)cc1Cl	nt	nt	-1.7	nt	nt	nt	nt	nt	nt	nt	nt	nt
O=C(OCC(=O)N1CCCc2ccccc21)c1cc(Br)ccc1O	nt	nt	15.9	nt	nt	nt	nt	nt	nt	nt	nt	nt
N#Cc1c(-c2ccccc2)nc(SCC(=O)N(c2ccccc2)c2ccccc2)[nH]c1=O	-0.729	i	12.8	0.06	-6.8	-10.3	nt	nt	nt	nt	nt	nt
O=[N+]([O-])c1ccccc1/C=N/n1c(-c2cccnc2)n[nH]c1=S	-1.04	i	5.4	-0.03	-4.1	-14.6	nt	nt	nt	nt	nt	nt
COC(=O)c1c(NC(=O)c2c(C)noc2C)sc2c1CCCCCC2	nt	i	-4.1	-0.43	7.6	-3.6	nt	nt	nt	nt	nt	nt
Cc1nc(SCC(=O)NC(C)c2ccccc2)c2oc3ccccc3c2n1 (centres undefined)	-0.646	i	17.1	0.67	-1.4	1.5	nt	nt	nt	nt	nt	nt
CCN1CCN(c2c(Cl)cccc2NC(=O)c2cc3ccccc3o2)CC1	nt	nt	1.3	nt	nt	nt	nt	nt	nt	nt	nt	nt
CCOC(=O)c1[nH]c(C=O)c(C(=O)OCC)c1C	25.8*	i	0.7	1.11	11.7	-8.6	0.00591	0.0506*	0.0403*	0.0288*	0.0437*	0.0306*

Screening data deposited in PubChem BioAssay by several laboratories.
